Data: ChEMBL document CHEMBL1156343, “Bioactive acridone alkaloids from Swinglea glutinosa” (J Nat Prod, 2001)

Legend:
[1] = Cytotoxicity against human HeLa cells after 24 hrs by [3H]hypoxanthine incorporation assay; format: cell-based; settings: read-out: ED50
Procedure, shortened: (§1)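 HeLa cells grown in RPMI 1640 with 25 mM Hepes, 30 mM NaHCO3 and 5% fetal calf serum. After trypsinization, cells were seeded at 2×10^4 cells/well. Compounds were taken from 10 mg/mL DMSO stocks and diluted in serum-free medium to final 100–0.02 μg/mL (DMSO ≤1% final). Growth was read by [3H]-hypoxanthine incorporation at 24 and 72 h against untreated wells. Three experiments, each in triplicate.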

[2] = tested on: Plasmodium falciparum; assay: Antiplasmodial activity after 24 hrs against chloroquine-sensitive Plasmodium falciparum Nigerian by [3H]hypoxanthine uptake; format: functional, organism-based
Procedure, shortened: (§2)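 P. falciparum continuously cultured in human O± red cells, 1% hematocrit, RPMI 1640 with 25 mM Hepes, 30 mM NaHCO3, 5% human AB+ serum. Cultures synchronized daily by gelatine flotation and 5% sorbitol lysis. Tested mostly at ring stage, 0.5-1% parasitemia. DMSO stocks diluted serum-free to final 50-0.01 µg/mL (DMSO ≤1%). Three experiments in triplicate. IC50 read graphically from concentration versus percent inhibition curves.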

[3] = tested on: Plasmodium falciparum; assay: Antiplasmodial activity after 72 hrs against chloroquine-sensitive Plasmodium falciparum Nigerian by [3H]hypoxanthine uptake; format: functional, organism-based; procedure, shortened: as §2
[4] = Selectivity index, ratio of ED50 for human HeLa cells to IC50 for Plasmodium falciparum Nigerian after 24 hrs by [3H]hypoxanthine incorporation assay; format: functional
Procedure, shortened: (§3)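 Ratio of HeLa ED50 to P. falciparum Nigerian-strain IC50 at the same exposure time (24 or 72 h). For the parasite, ring-stage cultures synchronized by gelatine flotation and sorbitol were used at 0.5–1% parasitemia and 1% hematocrit in human red cells with 5% AB+ serum. Compounds ran at final 50–0.01 μg/mL. Growth was read by [3H]-hypoxanthine incorporation, and IC50 was read graphically from inhibition curves.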

[5] = tested on: Plasmodium falciparum; assay: Antiplasmodial activity against chloroquine-resistant Plasmodium falciparum FcM29 after 72 hrs by [3H]hypoxanthine uptake; format: functional, organism-based; procedure, shortened: as §2
[6] = Cytotoxicity against human HeLa cells after 72 hrs by [3H]hypoxanthine incorporation assay; format: cell-based; settings: read-out: ED50; procedure, shortened: as §1
[7] = tested on: Plasmodium falciparum; assay: Antiplasmodial activity after 24 hrs against chloroquine-resistant Plasmodium falciparum FcM29 by [3H]hypoxanthine uptake; format: functional, organism-based; procedure, shortened: as §2
[8] = Selectivity index, ratio of ED50 for human HeLa cells to IC50 for Plasmodium falciparum Nigerian after 72 hrs by [3H]hypoxanthine incorporation assay; format: functional; procedure, shortened: as §3

Row | Compound | CC50 at 24 h [1] | IC50 [2] | IC50 [3] | Ratio [4] | IC50 [5] | CC50 at 72 h [6] | IC50 [7] | Ratio [8]
1 | Cn1c2c(O)cccc2c(=O)c2c(O)cc3c(c21)C=CC(C)(C)O3 | 85.5 µM | 11.1 µM | 8.7 µM | 7.7 | 6.8 µM | 78 µM | 10.2 µM | 9
2 | COc1c(O)cc(O)c2c(=O)c3cccc(O)c3n(C)c12 [CITRUSININE-II] | 16.8 µM | 33 µM | 20.1 µM | 0.5 | 20.5 µM | 35.1 µM | 27.1 µM | 1.8
3 | CCN(CC)CCCC(C)Nc1ccnc2cc(Cl)ccc12 (centres undefined) [CHLOROQUINE PHOSPHATE] | > 100 µM | – | – | – | – | > 100 µM | – | –
4 | COc1c(O)c(CC=C(C)C)c(O)c2c(=O)c3cccc(O)c3n(C)c12 [GLYCOCITRINE-IV] | 0.71 µM | 2.5 µM | 2.5 µM | 0.3 | 2.3 µM | 5.3 µM | 2 µM | 2.1
5 | CC(C)=CCc1c(O)cc2c(c1O)c(=O)c1c(CC=C(C)C)ccc(O)c1n2C | 47.2 µM | 5.3 µM | 5.6 µM | 9 | 7.1 µM | 52.2 µM | 7.9 µM | 9.4
